Data as given in ChEMBL document CHEMBL1140412, “F-18 stilbenes as PET imaging agents for detecting beta-amyloid plaques in the brain” (J Med Chem, 2005).
Values belong to the compound of their own block, whether it stands above or below them.

What was measured:
[1] = Biodistribution in ICR mouse bone 1 hr after iv injection of [18F]-compound in 0.1% bovine serum albumin solution, n = 3; assay type: ADME, organism-based, Bone element; conditions: in vivo
How it was run: (§1)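 Male ICR mice (22-25 g) under isoflurane anesthesia received 0.15 mL of 0.1% BSA solution containing 5-10 μCi [¹⁸F]tracer by tail-vein injection; n = 3 per time point. Killed by cervical dislocation, organs removed, weighed and gamma-counted. %dose/g derived from sample counts vs. diluted initial dose; blood total activity assumed as 7% of body weight. Mean ± SD.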

[2] = Biodistribution in ICR mouse bone 2 hr after iv injection of [18F]-compound in 0.1% bovine serum albumin solution, n = 3; assay type: ADME, organism-based, Bone element; conditions: in vivo; how it was run: as §1
[3] = Biodistribution in ICR mouse lung 1 hr after iv injection of [18F]-compound in 0.1% bovine serum albumin solution, n = 3; assay type: ADME, organism-based; conditions: in vivo; how it was run: as §1
[4] = Biodistribution in ICR mouse lung 2 hr after iv injection of [18F]-compound in 0.1% bovine serum albumin solution, n = 3; assay type: ADME, organism-based; conditions: in vivo; how it was run: as §1
[5] = Biodistribution in ICR mouse skin 1 hr after iv injection of [18F]-compound in 0.1% bovine serum albumin solution, n = 3; assay type: ADME, organism-based, Zone of skin; conditions: in vivo; how it was run: as §1
[6] = molecular target: Amyloid-beta precursor protein (Homo sapiens, UniProt P05067); assay: Inhibition constant for I-125-IMPY binding to amyloid plaques in Alzheimers disease brain homogenates; assay type: tissue-based
Amyloid-beta precursor protein, sequence (P05067 whole entry): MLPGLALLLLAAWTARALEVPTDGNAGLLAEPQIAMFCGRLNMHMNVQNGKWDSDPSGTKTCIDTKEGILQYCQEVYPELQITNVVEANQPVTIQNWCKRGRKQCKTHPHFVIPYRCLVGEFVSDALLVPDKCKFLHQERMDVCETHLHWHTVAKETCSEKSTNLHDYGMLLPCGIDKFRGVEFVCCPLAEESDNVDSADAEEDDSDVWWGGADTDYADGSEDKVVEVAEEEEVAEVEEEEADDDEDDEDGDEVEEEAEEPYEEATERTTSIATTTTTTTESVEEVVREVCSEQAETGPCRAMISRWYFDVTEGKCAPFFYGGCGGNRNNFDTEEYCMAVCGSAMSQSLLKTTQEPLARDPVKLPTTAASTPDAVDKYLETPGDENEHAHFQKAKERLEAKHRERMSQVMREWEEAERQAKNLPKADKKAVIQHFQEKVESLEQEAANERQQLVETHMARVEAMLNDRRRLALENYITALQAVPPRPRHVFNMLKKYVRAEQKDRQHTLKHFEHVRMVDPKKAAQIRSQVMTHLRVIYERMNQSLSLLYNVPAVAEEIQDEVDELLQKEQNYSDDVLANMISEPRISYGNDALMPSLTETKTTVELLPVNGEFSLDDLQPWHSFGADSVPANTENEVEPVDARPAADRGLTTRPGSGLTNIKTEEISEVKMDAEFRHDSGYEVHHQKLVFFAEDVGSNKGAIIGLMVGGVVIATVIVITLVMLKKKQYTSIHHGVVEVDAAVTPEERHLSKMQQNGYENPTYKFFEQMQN
How it was run: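 Competition binding in pooled postmortem AD cortical homogenates (dissected gray/white matter, ~100 mg wet tissue/ml PBS pH 7.4; 20-50 μg per tube). [¹²⁵I]IMPY at 0.04-0.06 nM; inhibitors 10^-5-10^-10 M in PBS with 0.1% BSA. Nonspecific binding with 600 nM IMPY. Incubated 2 hr at 37°C, GF/B filtration, PBS washes, gamma counting. Ki from nonlinear regression.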

[7] = Biodistribution in ICR mouse skin 2 hr after iv injection of [18F]-compound in 0.1% bovine serum albumin solution, n = 3; assay type: ADME, organism-based, Zone of skin; conditions: in vivo; how it was run: as §1
[8] = Biodistribution in ICR mouse blood 1 hr after iv injection of [18F]-compound in 0.1% bovine serum albumin solution, n = 3; assay type: ADME, organism-based; conditions: in vivo; how it was run: as §1
[9] = Biodistribution in ICR mouse blood 2 hr after iv injection of [18F]-compound in 0.1% bovine serum albumin solution, n = 3; assay type: ADME, organism-based; conditions: in vivo; how it was run: as §1
[10] = Biodistribution in ICR mouse brain 1 hr after iv injection of [18F]-compound in 0.1% bovine serum albumin solution, n = 3; assay type: ADME, organism-based; conditions: in vivo; how it was run: as §1
[11] = Biodistribution in ICR mouse brain 2 hr after iv injection of [18F]-compound in 0.1% bovine serum albumin solution, n = 3; assay type: ADME, organism-based; conditions: in vivo; how it was run: as §1
[12] = Biodistribution in ICR mouse heart 1 hr after iv injection of [18F]-compound in 0.1% bovine serum albumin solution, n = 3; assay type: ADME, organism-based; conditions: in vivo; how it was run: as §1
[13] = Biodistribution in ICR mouse heart 2 hr after iv injection of [18F]-compound in 0.1% bovine serum albumin solution, n = 3; assay type: ADME, organism-based; conditions: in vivo; how it was run: as §1
[14] = Biodistribution in ICR mouse liver 1 hr after iv injection of [18F]-compound in 0.1% bovine serum albumin solution, n = 3; assay type: ADME, organism-based; conditions: in vivo; how it was run: as §1
[15] = Biodistribution in ICR mouse liver 2 hr after iv injection of [18F]-compound in 0.1% bovine serum albumin solution, n = 3; assay type: ADME, organism-based; conditions: in vivo; how it was run: as §1
[16] = Biodistribution in ICR mouse kidney 1 hr after iv injection of [18F]-compound in 0.1% bovine serum albumin solution, n = 3; assay type: ADME, organism-based; conditions: in vivo; how it was run: as §1
[17] = Biodistribution in ICR mouse kidney 2 hr after iv injection of [18F]-compound in 0.1% bovine serum albumin solution, n = 3; assay type: ADME, organism-based; conditions: in vivo; how it was run: as §1
[18] = Biodistribution in ICR mouse muscle 1 hr after iv injection of [18F]-compound in 0.1% bovine serum albumin solution, n = 3; assay type: ADME, organism-based, Muscle tissue; conditions: in vivo; how it was run: as §1
[19] = Biodistribution in ICR mouse muscle 2 hr after iv injection of [18F]-compound in 0.1% bovine serum albumin solution, n = 3; assay type: ADME, organism-based, Muscle tissue; conditions: in vivo; how it was run: as §1
[20] = Biodistribution in ICR mouse spleen 1 hr after iv injection of [18F]-compound in 0.1% bovine serum albumin solution, n = 3; assay type: ADME, organism-based; conditions: in vivo; how it was run: as §1
[21] = Biodistribution in ICR mouse spleen 2 hr after iv injection of [18F]-compound in 0.1% bovine serum albumin solution, n = 3; assay type: ADME, organism-based; conditions: in vivo; how it was run: as §1
[22] = Biodistribution in ICR mouse bone 2 min. after iv injection of [18F]-compound in 0.1% bovine serum albumin solution, n = 3; assay type: ADME, organism-based, Bone element; conditions: in vivo; how it was run: as §1
[23] = Biodistribution in ICR mouse lung 2 min. after iv injection of [18F]-compound in 0.1% bovine serum albumin solution, n = 3; assay type: ADME, organism-based; conditions: in vivo; how it was run: as §1
[24] = Biodistribution in ICR mouse skin 2 min. after iv injection of [18F]-compound in 0.1% bovine serum albumin solution, n = 3; assay type: ADME, organism-based, Zone of skin; conditions: in vivo; how it was run: as §1
[25] = Biodistribution in ICR mouse blood 2 min. after iv injection of [18F]-compound in 0.1% bovine serum albumin solution, n = 3; assay type: ADME, organism-based; conditions: in vivo; how it was run: as §1
[26] = Biodistribution in ICR mouse lung 30 min. after iv injection of [18F]-compound in 0.1% bovine serum albumin solution, n = 3; assay type: ADME, organism-based; conditions: in vivo, 0.5 h; how it was run: as §1
[27] = Biodistribution in ICR mouse skin 30 min. after iv injection of [18F]-compound in 0.1% bovine serum albumin solution, n = 3; assay type: ADME, organism-based, Zone of skin; conditions: in vivo, 0.5 h; how it was run: as §1
[28] = Biodistribution in ICR mouse blood 30 min. after iv injection of [18F]-compound in 0.1% bovine serum albumin solution, n = 3; assay type: ADME, organism-based; conditions: in vivo, 0.5 h; how it was run: as §1
[29] = Biodistribution in ICR mouse brain 30 min. after iv injection of [18F]-compound in 0.1% bovine serum albumin solution, n = 3; assay type: ADME, organism-based; conditions: in vivo, 0.5 h; how it was run: as §1
[30] = Biodistribution in ICR mouse heart 30 min. after iv injection of [18F]-compound in 0.1% bovine serum albumin solution, n = 3; assay type: ADME, organism-based; conditions: in vivo, 0.5 h; how it was run: as §1
[31] = Biodistribution in ICR mouse kidney 2 min. after iv injection of [18F]-compound in 0.1% bovine serum albumin solution, n = 3; assay type: ADME, organism-based; conditions: in vivo; how it was run: as §1
[32] = Biodistribution in ICR mouse liver 30 min. after iv injection of [18F]-compound in 0.1% bovine serum albumin solution, n = 3; assay type: ADME, organism-based; conditions: in vivo, 0.5 h; how it was run: as §1
[33] = Biodistribution in ICR mouse muscle 2 min. after iv injection of [18F]-compound in 0.1% bovine serum albumin solution, n = 3; assay type: ADME, organism-based, Muscle tissue; conditions: in vivo; how it was run: as §1
[34] = Biodistribution in ICR mouse spleen 2 min. after iv injection of [18F]-compound in 0.1% bovine serum albumin solution, n = 3; assay type: ADME, organism-based; conditions: in vivo; how it was run: as §1
[35] = Biodistribution in ICR mouse kidney 30 min. after iv injection of [18F]-compound in 0.1% bovine serum albumin solution, n = 3; assay type: ADME, organism-based; conditions: in vivo, 0.5 h; how it was run: as §1
[36] = Biodistribution in ICR mouse muscle 30 min. after iv injection of [18F]-compound in 0.1% bovine serum albumin solution, n = 3; assay type: ADME, organism-based, Muscle tissue; conditions: in vivo, 0.5 h; how it was run: as §1
[37] = Biodistribution in ICR mouse spleen 30 min. after iv injection of [18F]-compound in 0.1% bovine serum albumin solution, n = 3; assay type: ADME, organism-based; conditions: in vivo, 0.5 h; how it was run: as §1
[38] = Biodistribution in ICR mouse bone 30 min. after iv injection of [18F]-compound in 0.1% bovine serum albumin solution, n = 3; assay type: ADME, organism-based, Bone element; conditions: in vivo, 0.5 h; how it was run: as §1
[39] = Biodistribution in ICR mouse brain 2 min. after iv injection of [18F]-compound in 0.1% bovine serum albumin solution, n = 3; assay type: ADME, organism-based; conditions: in vivo; how it was run: as §1
[40] = Biodistribution in ICR mouse heart 2 min. after iv injection of [18F]-compound in 0.1% bovine serum albumin solution, n = 3; assay type: ADME, organism-based; conditions: in vivo; how it was run: as §1
[41] = Biodistribution in ICR mouse liver 2 min. after iv injection of [18F]-compound in 0.1% bovine serum albumin solution, n = 3; assay type: ADME, organism-based; conditions: in vivo; how it was run: as §1

Compound: CN(C)c1ccc(/C=C/c2ccc(OCC(CO)C[18F])cc2)cc1 (stereo not given)
Biodistribution [1]: 6.5 %Dose/g
Biodistribution [2]: 8.63 %Dose/g
Biodistribution [3]: 5 %Dose/g
Biodistribution [4]: 3.74 %Dose/g
Biodistribution [5]: 1.65 %Dose/g
Ki [6]: 0.015 µM
Biodistribution [7]: 1 %Dose/g
Biodistribution [8]: 1.51 %Dose/g
Biodistribution [9]: 1.18 %Dose/g
Biodistribution [10]: 2.97 %Dose/g
Biodistribution [11]: 1.37 %Dose/g
Biodistribution [12]: 1.45 %Dose/g
Biodistribution [13]: 0.91 %Dose/g
Biodistribution [14]: 13.46 %Dose/g
Biodistribution [15]: 9.51 %Dose/g
Biodistribution [16]: 2.97 %Dose/g
Biodistribution [17]: 2.19 %Dose/g
Biodistribution [18]: 1.22 %Dose/g
Biodistribution [19]: 0.66 %Dose/g
Biodistribution [20]: 1.24 %Dose/g
Biodistribution [21]: 0.99 %Dose/g
Biodistribution [22]: 1.57 %Dose/g
Biodistribution [23]: 93.4 %Dose/g
Biodistribution [24]: 0.67 %Dose/g
Biodistribution [25]: 1.79 %Dose/g
Biodistribution [26]: 12.93 %Dose/g
Biodistribution [27]: 1.69 %Dose/g
Biodistribution [28]: 1.65 %Dose/g
Biodistribution [29]: 5.21 %Dose/g
Biodistribution [30]: 2.76 %Dose/g
Biodistribution [31]: 13.32 %Dose/g
Biodistribution [32]: 14.65 %Dose/g
Biodistribution [33]: 0.84 %Dose/g
Biodistribution [34]: 4.43 %Dose/g
Biodistribution [35]: 4.64 %Dose/g
Biodistribution [36]: 1.53 %Dose/g
Biodistribution [37]: 2.45 %Dose/g
Biodistribution [38]: 2.06 %Dose/g
Biodistribution [39]: 5.55 %Dose/g
Biodistribution [40]: 10.43 %Dose/g
Biodistribution [41]: 14.13 %Dose/g

Compound: Nc1ccc(/C=C/c2ccc(O)cc2)cc1
Ki [6]: 0.095 µM

Compound: CN(C)c1ccc(/C=C/c2ccc(OCC(CO)Cc3ccc(Br)cc3)cc2)cc1 (stereo not given)
Ki [6]: 0.08 µM

Second part, the compound after the results:

Biodistribution [1]: 5.3 %Dose/g
Biodistribution [2]: 7.76 %Dose/g
Biodistribution [3]: 7.51 %Dose/g
Biodistribution [4]: 4.15 %Dose/g
Biodistribution [5]: 1.22 %Dose/g
Ki [6]: 0.005 µM
Biodistribution [7]: 0.57 %Dose/g
Biodistribution [8]: 1.82 %Dose/g
Biodistribution [9]: 0.78 %Dose/g
Biodistribution [10]: 0.72 %Dose/g
Biodistribution [11]: 0.31 %Dose/g
Biodistribution [12]: 1.54 %Dose/g
Biodistribution [13]: 0.65 %Dose/g
Biodistribution [14]: 14.58 %Dose/g
Biodistribution [15]: 8.14 %Dose/g
Biodistribution [16]: 3.06 %Dose/g
Biodistribution [17]: 1.5 %Dose/g
Biodistribution [18]: 0.85 %Dose/g
Biodistribution [19]: 0.41 %Dose/g
Biodistribution [20]: 1.37 %Dose/g
Biodistribution [21]: 1.22 %Dose/g
Biodistribution [22]: 1.53 %Dose/g
Biodistribution [23]: 26.13 %Dose/g
Biodistribution [24]: 0.92 %Dose/g
Biodistribution [25]: 2.6 %Dose/g
Biodistribution [26]: 8.9 %Dose/g
Biodistribution [27]: 1.49 %Dose/g
Biodistribution [28]: 2.47 %Dose/g
Biodistribution [29]: 1.7 %Dose/g
Biodistribution [30]: 2.06 %Dose/g
Biodistribution [31]: 11.7 %Dose/g
Biodistribution [32]: 19.6 %Dose/g
Biodistribution [33]: 0.74 %Dose/g
Biodistribution [34]: 5.01 %Dose/g
Biodistribution [35]: 4.13 %Dose/g
Biodistribution [36]: 1.31 %Dose/g
Biodistribution [37]: 2.41 %Dose/g
Biodistribution [38]: 2.13 %Dose/g
Biodistribution [39]: 9.75 %Dose/g
Biodistribution [40]: 7.49 %Dose/g
Biodistribution [41]: 20.61 %Dose/g
Compound: CNc1ccc(/C=C/c2ccc(OCC(CO)C[18F])cc2)cc1 (stereo not given)

Ki [6]: 0.015 µM
Compound: Nc1ccc(/C=C/c2ccc(OCC(CO)CF)cc2)cc1 (stereo not given)
